Assay results as given in PMC10494472 (Saudi Pharmaceutical Journal : SPJ, 2023).

What was measured:
Type in all cases: biochemical
FAS from chicken liver = FAS from chicken liver (Gallus gallus, UniProt P12276); assay: FAS inhibition assay
Outline: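 Chicken liver FAS (10 µg) with test compound (10–200 µg/mL) in 100 mM potassium phosphate buffer containing 1 mM dithiothreitol, 1 mM EDTA, 10 µM malonyl-CoA, 3 µM acetyl-CoA and 35 µM NADPH. Activity was followed at 37 °C as the change in NADPH absorbance at 340 nm. The blank omitted the enzyme.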

α-glucosidase (maltase) = α-glucosidase (maltase) (Saccharomyces cerevisiae, UniProt P53341); assay: α-glucosidase inhibition assay
Sequence of α-glucosidase (maltase) (P53341 whole entry): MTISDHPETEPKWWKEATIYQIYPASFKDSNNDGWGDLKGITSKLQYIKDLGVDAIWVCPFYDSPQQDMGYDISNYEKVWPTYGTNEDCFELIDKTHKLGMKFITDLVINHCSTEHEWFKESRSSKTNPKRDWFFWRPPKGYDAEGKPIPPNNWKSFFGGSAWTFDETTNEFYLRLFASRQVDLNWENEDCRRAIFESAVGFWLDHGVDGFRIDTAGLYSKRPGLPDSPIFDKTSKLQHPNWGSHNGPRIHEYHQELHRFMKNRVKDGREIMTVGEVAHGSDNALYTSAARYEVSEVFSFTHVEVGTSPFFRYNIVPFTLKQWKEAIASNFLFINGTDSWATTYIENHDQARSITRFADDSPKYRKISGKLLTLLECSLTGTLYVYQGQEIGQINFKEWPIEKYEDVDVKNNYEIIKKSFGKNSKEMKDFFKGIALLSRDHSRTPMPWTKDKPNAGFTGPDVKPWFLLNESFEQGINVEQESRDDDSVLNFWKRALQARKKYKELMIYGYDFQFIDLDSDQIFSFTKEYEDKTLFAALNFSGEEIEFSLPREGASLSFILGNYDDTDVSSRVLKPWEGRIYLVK

XO = XO (Bos taurus, UniProt P80457); assay: XO inhibition assay
Sequence of XO (P80457 whole entry): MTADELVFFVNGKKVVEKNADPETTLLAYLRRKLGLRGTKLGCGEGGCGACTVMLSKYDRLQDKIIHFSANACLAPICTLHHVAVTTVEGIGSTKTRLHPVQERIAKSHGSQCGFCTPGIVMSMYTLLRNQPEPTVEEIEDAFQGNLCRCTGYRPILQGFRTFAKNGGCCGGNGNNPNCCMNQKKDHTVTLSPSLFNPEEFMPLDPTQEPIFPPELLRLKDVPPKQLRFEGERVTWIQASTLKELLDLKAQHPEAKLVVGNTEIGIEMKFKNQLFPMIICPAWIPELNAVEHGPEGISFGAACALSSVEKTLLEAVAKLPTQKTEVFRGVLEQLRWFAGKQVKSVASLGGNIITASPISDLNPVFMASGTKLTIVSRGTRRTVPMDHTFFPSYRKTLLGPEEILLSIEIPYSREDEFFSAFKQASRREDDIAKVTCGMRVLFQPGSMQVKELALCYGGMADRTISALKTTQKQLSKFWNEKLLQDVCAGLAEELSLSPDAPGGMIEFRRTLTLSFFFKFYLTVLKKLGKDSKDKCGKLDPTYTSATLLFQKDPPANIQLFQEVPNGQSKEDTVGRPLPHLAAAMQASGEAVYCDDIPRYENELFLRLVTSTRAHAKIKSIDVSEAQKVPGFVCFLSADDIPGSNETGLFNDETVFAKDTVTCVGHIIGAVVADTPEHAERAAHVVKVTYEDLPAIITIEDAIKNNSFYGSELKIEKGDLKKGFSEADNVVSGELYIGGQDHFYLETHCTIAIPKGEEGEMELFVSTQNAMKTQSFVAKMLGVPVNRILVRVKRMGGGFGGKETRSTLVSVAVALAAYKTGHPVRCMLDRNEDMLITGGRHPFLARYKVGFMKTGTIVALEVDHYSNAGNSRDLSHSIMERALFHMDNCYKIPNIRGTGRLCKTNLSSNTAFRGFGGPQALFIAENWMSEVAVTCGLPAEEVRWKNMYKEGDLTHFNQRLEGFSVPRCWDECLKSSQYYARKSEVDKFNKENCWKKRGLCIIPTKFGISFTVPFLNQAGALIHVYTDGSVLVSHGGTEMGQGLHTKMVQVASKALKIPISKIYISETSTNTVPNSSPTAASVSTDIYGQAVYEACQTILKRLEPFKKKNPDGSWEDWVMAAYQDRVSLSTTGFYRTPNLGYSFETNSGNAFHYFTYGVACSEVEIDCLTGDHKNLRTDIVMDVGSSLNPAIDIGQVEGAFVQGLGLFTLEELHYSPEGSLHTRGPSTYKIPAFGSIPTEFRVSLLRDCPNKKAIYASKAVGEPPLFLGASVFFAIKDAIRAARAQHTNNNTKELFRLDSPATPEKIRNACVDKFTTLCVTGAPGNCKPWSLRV

Sequence of FAS from chicken liver (P12276 whole entry): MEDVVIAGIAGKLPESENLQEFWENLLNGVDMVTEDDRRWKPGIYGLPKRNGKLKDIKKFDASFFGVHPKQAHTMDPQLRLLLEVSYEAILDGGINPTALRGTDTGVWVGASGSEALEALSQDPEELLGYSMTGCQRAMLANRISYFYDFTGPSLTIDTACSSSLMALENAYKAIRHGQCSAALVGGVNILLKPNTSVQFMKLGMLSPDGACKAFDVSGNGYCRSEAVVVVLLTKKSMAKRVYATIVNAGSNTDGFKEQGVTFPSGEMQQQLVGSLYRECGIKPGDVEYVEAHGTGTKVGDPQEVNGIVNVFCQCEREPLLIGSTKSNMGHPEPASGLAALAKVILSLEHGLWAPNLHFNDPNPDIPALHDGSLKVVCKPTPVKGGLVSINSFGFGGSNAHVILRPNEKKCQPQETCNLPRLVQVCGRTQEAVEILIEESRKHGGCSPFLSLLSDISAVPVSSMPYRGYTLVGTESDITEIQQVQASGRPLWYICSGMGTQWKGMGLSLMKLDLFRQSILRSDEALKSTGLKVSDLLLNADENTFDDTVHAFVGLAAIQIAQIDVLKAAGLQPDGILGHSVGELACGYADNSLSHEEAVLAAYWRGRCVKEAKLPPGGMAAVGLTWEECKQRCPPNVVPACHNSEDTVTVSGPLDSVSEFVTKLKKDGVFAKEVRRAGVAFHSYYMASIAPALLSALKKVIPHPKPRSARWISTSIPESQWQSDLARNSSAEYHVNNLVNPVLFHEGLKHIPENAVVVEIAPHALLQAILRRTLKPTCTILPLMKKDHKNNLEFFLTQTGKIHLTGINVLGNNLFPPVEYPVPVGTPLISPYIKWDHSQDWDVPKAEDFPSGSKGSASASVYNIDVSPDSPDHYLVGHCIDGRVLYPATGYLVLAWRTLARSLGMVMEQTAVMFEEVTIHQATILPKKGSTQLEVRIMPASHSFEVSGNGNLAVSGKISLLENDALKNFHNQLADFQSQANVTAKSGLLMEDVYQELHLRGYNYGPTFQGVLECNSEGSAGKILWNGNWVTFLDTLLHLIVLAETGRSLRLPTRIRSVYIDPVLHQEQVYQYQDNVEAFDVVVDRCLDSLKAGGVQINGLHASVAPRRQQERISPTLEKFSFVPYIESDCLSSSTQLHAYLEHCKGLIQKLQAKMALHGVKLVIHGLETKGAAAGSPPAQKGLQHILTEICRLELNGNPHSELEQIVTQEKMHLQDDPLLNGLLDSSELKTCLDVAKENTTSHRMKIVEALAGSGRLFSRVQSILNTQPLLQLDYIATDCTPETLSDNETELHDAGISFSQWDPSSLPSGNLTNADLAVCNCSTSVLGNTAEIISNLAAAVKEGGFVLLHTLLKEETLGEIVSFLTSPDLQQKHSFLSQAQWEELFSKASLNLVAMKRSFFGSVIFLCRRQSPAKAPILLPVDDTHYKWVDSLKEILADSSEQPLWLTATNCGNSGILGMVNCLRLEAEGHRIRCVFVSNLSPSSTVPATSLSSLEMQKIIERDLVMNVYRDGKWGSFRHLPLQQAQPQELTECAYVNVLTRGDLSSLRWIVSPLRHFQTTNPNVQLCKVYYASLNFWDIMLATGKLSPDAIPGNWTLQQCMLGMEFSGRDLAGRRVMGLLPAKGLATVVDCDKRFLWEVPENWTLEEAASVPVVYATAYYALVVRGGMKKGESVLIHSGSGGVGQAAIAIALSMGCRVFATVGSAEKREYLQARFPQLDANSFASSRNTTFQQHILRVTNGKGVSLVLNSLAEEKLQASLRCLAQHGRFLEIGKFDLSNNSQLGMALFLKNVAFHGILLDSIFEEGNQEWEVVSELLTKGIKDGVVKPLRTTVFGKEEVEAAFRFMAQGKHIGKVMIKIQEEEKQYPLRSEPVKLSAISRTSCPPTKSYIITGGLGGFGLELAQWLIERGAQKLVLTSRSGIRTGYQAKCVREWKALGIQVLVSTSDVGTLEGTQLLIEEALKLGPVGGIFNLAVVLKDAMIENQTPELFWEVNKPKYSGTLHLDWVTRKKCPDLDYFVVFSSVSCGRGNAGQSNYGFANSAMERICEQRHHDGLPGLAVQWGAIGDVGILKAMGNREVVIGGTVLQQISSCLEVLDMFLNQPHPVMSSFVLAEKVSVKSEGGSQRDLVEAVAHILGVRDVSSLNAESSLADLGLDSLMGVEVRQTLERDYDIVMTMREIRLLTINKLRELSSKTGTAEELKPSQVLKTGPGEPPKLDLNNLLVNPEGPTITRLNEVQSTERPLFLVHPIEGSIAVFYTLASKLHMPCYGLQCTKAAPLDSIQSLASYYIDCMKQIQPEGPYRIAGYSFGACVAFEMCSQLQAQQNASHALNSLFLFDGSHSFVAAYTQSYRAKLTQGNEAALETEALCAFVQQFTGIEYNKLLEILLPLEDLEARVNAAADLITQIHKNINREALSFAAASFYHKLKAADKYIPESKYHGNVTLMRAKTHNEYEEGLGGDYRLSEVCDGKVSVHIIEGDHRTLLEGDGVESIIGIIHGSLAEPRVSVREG

IC50 (FAS from chicken liver) | IC50 (α-glucosidase (maltase)) | IC50 (XO) | SMILES
43.6 µM | – | – | COc1ccc(-c2cc(=O)c3c(O)cc(O)c(-c4cc(-c5cc(=O)c6c(O)cc(O)cc6o5)ccc4O)c3o2)cc1 [Compound 3, podocarpusflavone A]
63.2 µM | 88 µM | 69.9 µM | C=C(C)[C@@H]1CC[C@]2(CO)CC[C@]3(C)[C@H](CC[C@@H]4[C@@]5(C)CC[C@H](O)C(C)(C)[C@@H]5CC[C@]43C)[C@@H]12 [Compound 2, betulin]
75 µM | 92.8 µM | – | O=c1cc(-c2ccc(O)c(-c3c(O)cc(O)c4c(=O)cc(-c5ccc(O)cc5)oc34)c2)oc2cc(O)cc(O)c12 [Compound 4, amentoflavone]
98.3 µM | 101 µM | 109 µM | C=C(C)[C@@H]1CC[C@]2(C)CC[C@]3(C)[C@H](CC[C@@H]4[C@@]5(C)CC[C@H](O)C(C)(C)[C@@H]5CC[C@]43C)[C@@H]12 [Compound 1, lupeol]
